In PubChem BioAssay AID588829 (Broad Institute, 2011):
Calls of active or inactive are those of the source.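 How the source made its calls: active means compounds lowering the cell energy light signal whose fitted half-effect dose is at most twice the top tested dose; inconclusive means flat curve with a 30 to 70% drop, or poor fit; inactive means the rest.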

tested on: not listed separately; assay: viability loss of SR-BI-expressing CHO line – cell-based, CellTiter-Glo luminescence, 24 h, dry powder, set 2, cytotoxicity control for SR-BI HDL uptake inhibitor project, dose response (AID 588829); conditions: ldlA[mSR-BI] CHO cells viability, CellTiter-Glo ATP luminescence, 24 h; at 30 µM (top of the series)
Summary of the method: (§1)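 Material – ldlA cells expressing mouse scavenger receptor SR-BI · Dosing – compound series of 8 concentrations, delivered by pin transfer · Incubation – 24 h at 37 °C exposure, 10 min detection incubation · Signal – CellTiter-Glo ATP luminescence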

SMILES	activity change, negative = toxicity
C[C@@H]1CN([C@@H](C)CO)C(=O)Cc2cc(NC(=O)Nc3ccc(C(F)(F)F)cc3)ccc2O[C@@H]1CN(C)S(=O)(=O)c1ccc(Cl)cc1	-71.3% (inactive)

same assay, conditions: ldlA[mSR-BI] CHO cells viability, CellTiter-Glo ATP luminescence, 24 h; at 35 µM (top of the series)

SMILES	activity change, negative = toxicity
CC(C)(Sc1cc(C(C)(C)C)c(O)c(C(C)(C)C)c1)Sc1cc(C(C)(C)C)c(O)c(C(C)(C)C)c1	14.8% (inactive)
Cc1ccc2oc(-c3cccc(NC(=O)c4cc(-n5cnnc5)ccc4Cl)c3)nc2c1	-6.36% (inactive)
CC(=O)N1CCc2cc(-c3nc(NC(=O)c4cccc(OC(F)(F)F)c4)sc3C)ccc21	-14.1% (inactive)
COc1c(NC(=O)C(=O)c2ccc(OCCN3CCOCC3)c3ccccc23)cc(C(C)(C)C)cc1NS(C)(=O)=O	-4.11% (inactive)
CCC(=O)N1CC(C)(C)c2cc(-c3csc(NC(=O)c4cc(OC)cc(OC)c4)n3)ccc21	1.55% (inactive)
CC1CCC/C=C/C2CC(O)CC2C(O)/C=C\C(=O)O1 (stereo unspecified)	-13.3% (inactive)
C[C@H](C(=O)NC1CCCC1)N(C(=O)Cn1nnc(-c2ccc3c(c2)OCO3)n1)C1CCCCC1	11.2% (inactive)
COc1ccc(-c2cc(CC(=O)N(C3CCCCC3)C(C)C(=O)NC3CCCC3)no2)cc1OC (stereo unspecified)	13.9% (inactive)
CCC(=O)N1CCc2cc(-c3csc(NC(=O)c4cccc(OC)c4)n3)ccc21	2.38% (inactive)
C[C@@H]1CN([C@H](C)CO)C(=O)c2cc(NC(=O)Cc3cn(C)c4ccccc34)ccc2O[C@H]1CN(C)S(=O)(=O)c1ccc(Cl)cc1	3.86% (inactive)
CCNC(=O)N1CCc2cc(-c3csc(NC(=O)c4cc(OC)cc(OC)c4)n3)ccc21	9.7% (inactive)
COc1cc(OC)cc(C(=O)Nc2nc(-c3ccc4c(c3)CCN4C(=O)OC(C)(C)C)cs2)c1	12.9% (inactive)
COc1cc(OC)cc(C(=O)Nc2nc(-c3ccc4c(c3)CCN4C(=O)CN(C)C)cs2)c1	8.9% (inactive)
COCC(=O)N1CCc2cc(-c3csc(NC(=O)c4cc(OC)cc(OC)c4)n3)ccc21	10.9% (inactive)

tested on: ldlA[mSR-BI] CHO cells viability, CellTiter-Glo ATP luminescence, 24 h; assay: as above; conditions: not given
Summary of the method: as §1

SMILES	IC50 [µM]
CCCCCCC1CCC/C1=N\NC(N)=S (stereo unspecified)	9.05
